Experimental data: ChEMBL document CHEMBL1141301, “Trypanocidal and antileishmanial dihydrochelerythrine derivatives from Garcinia lucida” (J Nat Prod, 2007)

Columns and labels:
[1] = system: Vero; assay: Cytotoxicity against african green monkey Vero cells; format: cell-based; conditions: Chlorocebus sabaeus
[2] = system: Trypanosoma brucei brucei; assay: Antitrypanosomal activity against Trypanosoma brucei brucei MITat 1.2 variant 221; format: functional, organism-based
How it was run: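 Bloodstream-form parasites (MITat 1.2, variant 221) grown axenically in HMI-9 medium, run by a previously reported protocol. Pentamidine and suramin included as standards. IC50 taken as the mean of three tests done on different days.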

[3] = system: Leishmania donovani; assay: Antileishmanial activity against Leishmania donovani axenic amastigotes; format: functional, organism-based
How it was run: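 L. donovani amastigote-like parasites (WHO MHOM/SD/62/1S-CL2D), axenic; 3-day growth inhibition assay read with tetrazolium dye-based CellTiter reagent; IC50 determined.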

[4] = system: Leishmania donovani; assay: Antileishmanial activity against Leishmania donovani promastigotes at 1 uM; format: functional
[5] = system: Leishmania donovani; assay: Antileishmanial activity against Leishmania donovani promastigotes at 10 uM; format: functional
[6] = system: Leishmania donovani; assay: Antileishmanial activity against Leishmania donovani promastigotes in RAW cells assessed as reduction in infection; format: functional; parameters: scale not given: the % may be the effect or the level left
How it was run: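 RAW 264.7 macrophages (1 × 10^6) plated 2 h, infected 6 h with stationary-phase luciferase-transfected L. donovani promastigotes at 20:1 parasite:macrophage; free parasites washed off with PBS; compound-treated; survival by luciferase luminescence 24 h later; triplicate; % reduction in infection versus untreated wells.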

[7] = system: Leishmania donovani; assay: Antileishmanial activity against Leishmania donovani promastigotes at 100 uM; format: functional
[8] = system: RAW; assay: Cytotoxicity against mouse RAW cells; format: cell-based
How it was run: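 RAW 264.7 murine macrophages in DMEM with 10% heat-inactivated FBS, antibiotics, 2 mM L-glutamine at 37 °C, 5% CO2; 1 × 10^5 cells treated or untreated with compounds for 48 h; viability read with alamarBlue.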

SMILES	IC50 [1] [µM]	IC50 [2] [nM]	IC50 [3] [µM]	inhibition at 1 µM [4] [%]	inhibition at 10 µM [5] [%]	Activity [6] [%]	inhibition at 100 µM [7] [%]	Activity [8]
N=C(N)c1ccc(OCCCCCOc2ccc(C(=N)N)cc2)cc1 [PENTAMIDINE]	13.7	2.5	1.3					
COc1ccc2c(c1OC)CN(C)c1c-2ccc2cc3c(cc12)OCO3 [DIHYDROCHELERYTHRINE]	35.4	800	2	36	89	70.9	100	
COc1ccc2c(c1OC)[C@H](CC(C)=O)N(C)c1c-2ccc2cc(O)c(O)cc12 [LUCIDAMINE A]	11.6	14100	10.8	23	76		100	Toxic
c1cc2c(cc1[C@H]1OC[C@H]3[C@@H]1CO[C@@H]3c1ccc3c(c1)OCO3)OCO2 [SESAMIN]								Non-toxic
CC(C)CNC(=O)/C=C/c1ccc2c(c1)OCO2 [FOGARAMIDE]								Non-toxic
C=CC(C)(C)c1c(O)c(O)c(C(C)(C)C=C)c2c3c(ccc12)-c1ccc(OC)c(OC)c1[C@H](CC(C)=O)N3C [LUCIDAMINE B]	17.5	4100	6.8	14	48		64	Toxic
Cc1ccc(C(=O)Nc2ccc(S(=O)(=O)O)c3cc(S(=O)(=O)O)cc(S(=O)(=O)O)c23)cc1NC(=O)c1cccc(NC(=O)Nc2cccc(C(=O)Nc3cc(C(=O)Nc4ccc(S(=O)(=O)O)c5cc(S(=O)(=O)O)cc(S(=O)(=O)O)c45)ccc3C)c2)c1 [SURAMIN]		200						
COc1ccc2c(c1OC)[C@H](CC(C)=O)N(C)c1c-2ccc2cc3c(cc12)OCO3	15.3	3900	6.6	23	87	57.4	100	
